Tests used:
Assay type in all cases: functional
MDA-MB-231 = experiment: Growth inhibition of human MDA-MB-231 cells after 48 hrs by sulforhodamine B assay; conditions: MDA-MB-231, 48 h
How it was run: (§1)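 NCI 60-cell-line panel grown in RPMI-type medium with 5% fetal calf serum and 2 mM L-glutamine. Cells preincubated 24 h, then exposed continuously for 48 h to compound in DMSO at 10^-4 to 10^-8 M (five 10-fold levels). Growth read by SRB protein stain. GI50 is the concentration giving a 50% reduction in net protein increase relative to control cells.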

TK-10 = experiment: Growth inhibition of human TK10 cells after 48 hrs by sulforhodamine B assay; conditions: TK-10, 48 h; for CC50: read-out: LC50 (the source's name)
How it was run: (§2)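 NCI 60-line panel. Cells were grown in medium with 5% fetal calf serum and 2 mM L-glutamine and preincubated 24 h in plates. Compound in DMSO was added at 10^-4 to 10^-8 M (five 10-fold levels), with continuous exposure for 48 h. Growth was read by SRB protein staining. GI50 is the concentration giving 50% reduction in net protein increase versus control cells.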

RXF 393 [1] = experiment: Growth inhibition of human RXF393 cells after 48 hrs by sulforhodamine B assay; conditions: RXF 393, 48 h
How it was run: (§3)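 NCI 60-cell-line panel. Cells were grown in medium with 5% fetal calf serum and 2 mM L-glutamine, then preincubated 24 h in plates. Compounds were added from DMSO at five 10-fold concentrations from 100 to 0.01 µM and left on cells continuously for 48 h. Cell growth was read by sulforhodamine B protein stain. GI50 is the concentration that halves net protein increase relative to control cells.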

ACHN = experiment: Growth inhibition of human ACHN cells after 48 hrs by sulforhodamine B assay; how it was run: as §1
[2] = Growth inhibition of human NCI-ADR-RES cells after 48 hrs by sulforhodamine B assay; how it was run: as §3
OVCAR-5 = experiment: Growth inhibition of human OVCAR5 cells after 48 hrs by sulforhodamine B assay; conditions: OVCAR-5, 48 h; for CC50: read-out: LC50 (the source's name); how it was run: as §3
OVCAR-8 = experiment: Growth inhibition of human OVCAR8 cells after 48 hrs by sulforhodamine B assay; conditions: OVCAR-8, 48 h; how it was run: as §3
OVCAR-4 [3] = experiment: Growth inhibition of human OVCAR4 cells after 48 hrs by sulforhodamine B assay; conditions: OVCAR-4, 48 h; how it was run: as §3
UACC-257 [4] = experiment: Growth inhibition of human UACC257 cells after 48 hrs by sulforhodamine B assay; conditions: UACC-257, 48 h; how it was run: as §2
SK-MEL-5 [5] = experiment: Growth inhibition of human SK-MEL-5 cells after 48 hrs by sulforhodamine B assay; conditions: SK-MEL-5, 48 h; how it was run: as §3
SK-MEL-28 = experiment: Growth inhibition of human SK-MEL-28 cells after 48 hrs by sulforhodamine B assay; conditions: SK-MEL-28, 48 h; for CC50: read-out: LC50 (the source's name); how it was run: as §3
LOX IMVI = experiment: Growth inhibition of human LOXIMVI cells after 48 hrs by sulforhodamine B assay; conditions: for CC50: read-out: LC50 (the source's name); how it was run: as §1
SNB-75 = experiment: Growth inhibition of human SNB75 cells after 48 hrs by sulforhodamine B assay; conditions: SNB-75, 48 h; for CC50: read-out: LC50 (the source's name); how it was run: as §3
HT-29 = experiment: Growth inhibition of human HT-29 cells after 48 hrs by sulforhodamine B assay; conditions: HT-29, 48 h; how it was run: as §1
HCT-15 = experiment: Growth inhibition of human HCT15 cells after 48 hrs by sulforhodamine B assay; conditions: HCT-15, 48 h; how it was run: as §1
NCI-H460 = experiment: Growth inhibition of human NCI-H460 cells after 48 hrs by sulforhodamine B assay; conditions: NCI-H460, 48 h; for CC50: read-out: LC50 (the source's name); how it was run: as §3
BT-549 = experiment: Growth inhibition of human BT549 cells assessed as cell growth at 10 uM after 48 hrs by sulforhodamine B assay; conditions: BT-549, 48 h, read-out: Activity
MCF7 = experiment: Growth inhibition of human MCF7 cells assessed as cell growth at 10 uM after 48 hrs by sulforhodamine B assay; conditions: MCF7, 48 h, read-out: Activity
PC-3 = experiment: Growth inhibition of human PC3 cells assessed as cell growth at 10 uM after 48 hrs by sulforhodamine B assay; conditions: PC-3, 48 h, read-out: Activity
RXF 393 [6] = experiment: Growth inhibition of human RXF393 cells assessed as cell growth at 10 uM after 48 hrs by sulforhodamine B assay; conditions: RXF 393, 48 h, read-out: Activity
CAKI-1 = experiment: Growth inhibition of human CAKI-1 cells assessed as cell growth at 10 uM after 48 hrs by sulforhodamine B assay; conditions: CAKI-1, 48 h, read-out: Activity
OVCAR-4 [7] = experiment: Growth inhibition of human OVCAR4 cells assessed as cell growth at 10 uM after 48 hrs by sulforhodamine B assay; conditions: OVCAR-4, 48 h, read-out: Activity
UACC-257 [8] = experiment: Growth inhibition of human UACC257 cells assessed as cell growth at 10 uM after 48 hrs by sulforhodamine B assay; conditions: UACC-257, 48 h, read-out: Activity
How it was run: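 Single-dose NCI screen. Tumor lines were cultured in medium with 5% fetal calf serum and 2 mM L-glutamine, preincubated 24 h, then given compound in DMSO. After 48 h continuous exposure, cell growth was estimated by sulforhodamine B protein assay.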

SK-MEL-5 [9] = experiment: Growth inhibition of human SK-MEL-5 cells assessed as cell growth at 10 uM after 48 hrs by sulforhodamine B assay; conditions: SK-MEL-5, 48 h, read-out: Activity
Malme-3M = experiment: Growth inhibition of human MALME-3M cells assessed as cell growth at 10 uM after 48 hrs by sulforhodamine B assay; conditions: read-out: Activity
HCT-116 = experiment: Growth inhibition of human HCT116 cells assessed as cell growth at 10 uM after 48 hrs by sulforhodamine B assay; conditions: HCT-116, 48 h, read-out: Activity
NCI-H23 = experiment: Growth inhibition of human NCI-H23 cells assessed as cell growth at 10 uM after 48 hrs by sulforhodamine B assay; conditions: NCI-H23, 48 h, read-out: Activity
A549 = experiment: Growth inhibition of human A549/ATCC cells assessed as cell growth at 10 uM after 48 hrs by sulforhodamine B assay; conditions: A549, 48 h, read-out: Activity
K562 = experiment: Growth inhibition of human K562 cells assessed as cell growth at 10 uM after 48 hrs by sulforhodamine B assay; conditions: K562, 48 h, read-out: Activity

## O=c1[nH]cc(F)c(=O)[nH]1 [FLUOROURACIL]
MDA-MB-231
  GI50: 6.6 µM
TK-10
  GI50: 1.12 µM
RXF 393 [1]
  GI50: 2.61 µM
ACHN
  GI50: 0.29 µM
[2]
  GI50: 0.31 µM
OVCAR-5
  GI50: 10.9 µM
OVCAR-8
  GI50: 1.74 µM
OVCAR-4 [3]
  GI50: 4.43 µM
UACC-257 [4]
  GI50: 3.55 µM
SK-MEL-5 [5]
  GI50: 0.46 µM
SK-MEL-28
  GI50: 1.03 µM
LOX IMVI
  GI50: 0.24 µM
SNB-75
  GI50: 78.7 µM
HT-29
  GI50: 0.17 µM
HCT-15
  GI50: 0.11 µM
NCI-H460
  GI50: 0.05 µM

## Cc1cc(O)ccc1C1=NN(c2ccc(S(C)(=O)=O)cc2)C(=O)CC1
BT-549
  growth at 10 µM: 58.2%
MCF7
  growth at 10 µM: 82.8%
PC-3
  growth at 10 µM: 77.9%
RXF 393 [6]
  growth at 10 µM: 81.2%
CAKI-1
  growth at 10 µM: 25.4%
OVCAR-4 [7]
  growth at 10 µM: 98%
UACC-257 [8]
  growth at 10 µM: 93%
SK-MEL-5 [9]
  growth at 10 µM: 68.3%
Malme-3M
  growth at 10 µM: 52.7%
HCT-116
  growth at 10 µM: 52.4%
NCI-H23
  growth at 10 µM: 32.9%
A549
  growth at 10 µM: 72.2%
K562
  growth at 10 µM: 20.6%
MDA-MB-231
  GI50: 17.1 µM
  LC50: > 100 µM
  TGI: > 100 µM
TK-10
  GI50: 80.5 µM
  TGI: > 100 µM
  CC50: > 100 µM
RXF 393 [1]
  GI50: 12.8 µM
  LC50 (50% lethal concentration): > 100 µM
  TGI: > 100 µM
ACHN
  GI50: 37.8 µM
  LC50 (concentration killing 50% of starting cells): > 100 µM
  TGI: > 100 µM
[2]
  GI50: 3.26 µM
  LC50: > 100 µM
  TGI: > 100 µM
OVCAR-5
  GI50: 53.8 µM
  TGI: > 100 µM
  CC50: > 100 µM
OVCAR-8
  GI50: 12.3 µM
  LC50: > 100 µM
  TGI: > 100 µM
OVCAR-4 [3]
  GI50: 76.9 µM
  LC50: > 100 µM
  TGI: > 100 µM
UACC-257 [4]
  GI50: 5.65 µM
  LC50 (concentration killing 50% of cells): > 100 µM
  TGI: > 100 µM
SK-MEL-5 [5]
  GI50: 5.49 µM
  LC50: > 100 µM
  TGI: > 100 µM
SK-MEL-28
  GI50: 9.56 µM
  TGI: > 100 µM
  CC50: > 100 µM
LOX IMVI
  GI50: 7.25 µM
  TGI: > 100 µM
  CC50: > 100 µM
SNB-75
  GI50: 5.53 µM
  TGI: > 75.2 µM
  CC50: > 100 µM
HT-29
  GI50: 3.7 µM
  LC50 (50% lethal concentration): > 100 µM
  TGI: 32.3 µM
HCT-15
  GI50: 7.91 µM
  LC50: > 100 µM
  TGI: > 100 µM
NCI-H460
  GI50: 3.87 µM
  TGI: > 100 µM
  CC50: > 100 µM

## Cc1ccc(C2=NN(c3ccc(S(C)(=O)=O)cc3)C(=O)CC2)cc1
BT-549
  growth at 10 µM: 11.3%
MCF7
  growth at 10 µM: 16.2%
PC-3
  growth at 10 µM: 29.3%
RXF 393 [6]
  growth at 10 µM: 15.4%
OVCAR-4 [7]
  growth at 10 µM: 60.8%
UACC-257 [8]
  growth at 10 µM: 50.7%
SK-MEL-5 [9]
  growth at 10 µM: 13.9%
Malme-3M
  growth at 10 µM: 45.5%
HCT-116
  growth at 10 µM: 17.7%
NCI-H23
  growth at 10 µM: -19.6%
A549
  growth at 10 µM: 36.6%
K562
  growth at 10 µM: 11.7%
MDA-MB-231
  GI50: 0.83 µM
  LC50: > 100 µM
  TGI: > 100 µM
TK-10
  GI50: 7.69 µM
  TGI: > 100 µM
  CC50: > 100 µM
RXF 393 [1]
  GI50: 0.63 µM
  LC50 (50% lethal concentration): > 100 µM
  TGI: 6.8 µM
ACHN
  GI50: 4.02 µM
  LC50 (concentration killing 50% of starting cells): > 100 µM
  TGI: > 100 µM
[2]
  GI50: 0.27 µM
  LC50: > 100 µM
OVCAR-5
  GI50: 3.69 µM
  TGI: > 100 µM
  CC50: > 100 µM
OVCAR-8
  GI50: 0.74 µM
  LC50: > 100 µM
  TGI: > 100 µM
OVCAR-4 [3]
  GI50: > 100 µM
  LC50: > 100 µM
  TGI: > 100 µM
UACC-257 [4]
  GI50: 0.61 µM
  LC50 (concentration killing 50% of cells): > 100 µM
  TGI: > 100 µM
SK-MEL-5 [5]
  GI50: 0.41 µM
  LC50: > 100 µM
  TGI: > 100 µM
SK-MEL-28
  GI50: 0.66 µM
  TGI: > 100 µM
  CC50: > 100 µM
LOX IMVI
  GI50: 0.74 µM
  TGI: > 100 µM
  CC50: > 100 µM
SNB-75
  GI50: 0.54 µM
  TGI: > 9.25 µM
  CC50: > 100 µM
HT-29
  GI50: 0.33 µM
  LC50 (50% lethal concentration): > 100 µM
  TGI: 10 µM
HCT-15
  GI50: 0.61 µM
  LC50: > 100 µM
  TGI: > 100 µM
NCI-H460
  GI50: 0.38 µM
  TGI: > 100 µM
  CC50: > 100 µM

From ChEMBL document CHEMBL2417474, “Synthesis, antiproliferative and anti-inflammatory activities of some novel 6-aryl-2-(p-(methanesulfonyl)phenyl)-4,5-dihydropyridazi-3(2H)-ones” (Eur J Med Chem, 2013)
